According to ChEMBL document CHEMBL4364345, “Synthesis and evaluation of 1,3,4-oxadiazole derivatives for development as broad-spectrum antibiotics” (Bioorg Med Chem, 2019):
≈ marks a conversion by molar mass, not a printed value. Calls of active or inactive are those of the source.

Tests used:
[1] = test system: Enterococcus faecium; assay: Synergistic antimicrobial activity against Enterococcus faecium AUS0004 assessed as DIZ at 50 ug/disk incubated for 20 +/- 4 hrs in presence of erythromycin by agar disk diffusion method (reference value: 6 millimeter); format: functional; settings: read-out: DIZ
[2] = test system: Clostridium perfringens; assay: Antimicrobial activity against Clostridium perfringens clinical isolate at 50 ug/disk incubated for 20 +/- 4 hrs by agar disk diffusion method; format: functional; settings: read-out: DIZ
Outline: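 Agar disk diffusion on MH agar with 5% horse blood (MHF), surface-seeded by swab from a 0.5 McFarland inoculum (about 10^8 CFU/ml). Cellulose discs received 10 μl of a 5 g/L DMSO solution (50 μg). A DMSO-only disc served as control. Anaerobic incubation at 35 ± 2 °C for 20 ± 4 h; growth-inhibition diameter measured in mm.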

[3] = test system: Listeria monocytogenes; assay: Antimicrobial activity against Listeria monocytogenes clinical isolate at 50 ug/disk incubated for 20 +/- 4 hrs by agar disk diffusion method; format: functional; settings: read-out: DIZ
Outline: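 Disk diffusion on MH agar with 5% horse blood, seeded by swab from a 0.5 McFarland suspension. Discs held 50 μg compound from a 5 g/L DMSO solution, with a DMSO-only control disc. Aerobic incubation at 35 ± 2 °C for 20 ± 4 h; inhibition zone diameter read.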

[4] = test system: Acinetobacter baumannii; assay: Antimicrobial activity against Acinetobacter baumannii clinical isolate at 50 ug/disk incubated for 20 +/- 4 hrs by agar disk diffusion method; format: functional; settings: read-out: DIZ
Outline: (§1)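 Agar disk diffusion on Mueller-Hinton agar swab-seeded from a 0.5 McFarland inoculum (about 10^8 CFU/ml). Cellulose discs got 50 μg compound (10 μl of 5 g/L in DMSO); a 10 μL DMSO disc was the control. Incubated aerobically at 35 ± 2 °C for 20 ± 4 h, then growth-inhibition diameters measured.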

[5] = test system: Huh-7; assay: Cytotoxicity against human HuH7 cells assessed as decrease in cell viability in MTT assay; format: cell-based
Outline: (§2)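 Cell viability was measured by MTT on a robotic screening platform. Residual viability was expressed as a percentage of the mean viable cells in DMSO-treated controls. Under 25-30% viability was considered cytotoxic, and IC50 values were derived.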

[6] = test system: MDA-MB-231; assay: Cytotoxicity against human MDA-MB-231 cells assessed as decrease in cell viability in MTT assay; format: cell-based; outline: as §2
[7] = test system: Enterococcus faecalis; assay: Synergistic antimicrobial activity against Enterococcus faecalis ATCC 29212 assessed as DIZ at 50 ug/disk incubated for 20 +/- 4 hrs in presence of gentamicin by agar disk diffusion method (reference value: 13 millimeter); format: functional; settings: read-out: DIZ
[8] = test system: Enterococcus faecium; assay: Synergistic antimicrobial activity against Enterococcus faecium AUS0004 assessed as DIZ at 50 ug/disk incubated for 20 +/- 4 hrs in presence of gentamicin by agar disk diffusion method (reference value: 17 millimeter); format: functional; settings: read-out: DIZ
[9] = test system: Enterococcus faecalis; assay: Antimicrobial activity against Enterococcus faecalis ATCC 29212 at 50 ug/disk incubated for 20 +/- 4 hrs by agar disk diffusion method; format: functional; settings: read-out: DIZ; outline: as §1
[10] = test system: Listeria monocytogenes; assay: Synergistic antimicrobial activity against Listeria monocytogenes clinical isolate assessed as DIZ at 50 ug/disk incubated for 20 +/- 4 hrs in presence of fosfomycin by agar disk diffusion method (reference value: 6 millimeter); format: functional; settings: read-out: DIZ
[11] = test system: HCT-116; assay: Cytotoxicity against human HCT116 cells assessed as decrease in cell viability in MTT assay; format: cell-based; outline: as §2
[12] = test system: Escherichia coli; assay: Antimicrobial activity against ssrA-TolC deficient Escherichia coli BW25113 by agar disk diffusion method; format: functional
[13] = test system: Escherichia coli; assay: Antimicrobial activity against TolC deficient Escherichia coli BW25113 by agar disk diffusion method; format: functional
[14] = test system: Enterococcus faecium; assay: Antimicrobial activity against Enterococcus faecium AUS0004 by broth microdilution method; format: functional
Outline: (§3)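 MICs were set by broth microdilution following EUCAST guidelines, from three independent experiments reported as values or ranges. MICs were measured only where disk-diffusion inhibition diameters were 9 mm or more.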

[15] = test system: Bacteroides fragilis; assay: Antimicrobial activity against Bacteroides fragilis ATCC 25285 by broth microdilution method; format: functional; outline: as §3
[16] = test system: Staphylococcus aureus; assay: Antimicrobial activity against Staphylococcus aureus ATCC 29213 at 50 ug/disk incubated for 20 +/- 4 hrs by agar disk diffusion method; format: functional; settings: read-out: DIZ; outline: as §1
[17] = test system: Enterococcus faecium; assay: Synergistic antimicrobial activity against Enterococcus faecium AUS0004 assessed as DIZ at 50 ug/disk incubated for 20 +/- 4 hrs in presence of ampicillin by agar disk diffusion method (reference value: 6 millimeter); format: functional; settings: read-out: DIZ
[18] = test system: Listeria monocytogenes; assay: Synergistic antimicrobial activity against Listeria monocytogenes clinical isolate assessed as DIZ at 50 ug/disk incubated for 20 +/- 4 hrs in presence of ofloxacin by agar disk diffusion method (reference value: 19 millimeter); format: functional; settings: read-out: DIZ
[19] = test system: PC-3; assay: Cytotoxicity against human PC3 cells assessed as decrease in cell viability in MTT assay; format: cell-based; outline: as §2
[20] = test system: Enterococcus faecium; assay: Antimicrobial activity against Enterococcus faecium HM1070 at 50 ug/disk incubated for 20 +/- 4 hrs by agar disk diffusion method; format: functional; settings: read-out: DIZ; outline: as §1
[21] = test system: Streptococcus pyogenes; assay: Antimicrobial activity against Streptococcus pyogenes clinical isolate at 50 ug/disk incubated for 20 +/- 4 hrs by agar disk diffusion method; format: functional; settings: read-out: DIZ
Outline: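 Plates of MH + 5% horse blood were swabbed with a 0.5 McFarland inoculum and received discs with 50 μg compound (from 5 g/L in DMSO) plus a 10 μL DMSO control disc. Incubation at 35 ± 2 °C aerobically with 5% CO2 for 20 ± 4 h, then zone diameters measured.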

[22] = test system: Proteus vulgaris; assay: Antimicrobial activity against Proteus vulgaris clinical isolate at 50 ug/disk incubated for 20 +/- 4 hrs by agar disk diffusion method; format: functional; settings: read-out: DIZ; outline: as §1
[23] = test system: Clostridium perfringens; assay: Antimicrobial activity against Clostridium perfringens clinical isolate by broth microdilution method; format: functional
Outline: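 MIC by broth microdilution following EUCAST guidelines; values or ranges from three independent experiments. MICs were determined only where the disk diffusion inhibition diameter was at least 9 mm.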

[24] = test system: Mycolicibacterium fortuitum; assay: Antimicrobial activity against Mycobacterium fortuitum clinical isolate by broth microdilution method; format: functional; outline: as §3
[25] = test system: Mycobacteroides abscessus; assay: Antimicrobial activity against Mycobacterium abscessus clinical isolate at 50 ug/disk incubated for 4 days by agar disk diffusion method; format: functional; settings: 96 h, read-out: DIZ
Outline: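 On MH agar with 5% horse blood, a 0.5 McFarland inoculum was swabbed and discs with 50 μg compound (from 5 g/L in DMSO) were laid down, alongside a DMSO control disc. Incubation was humid and aerobic at 35 ± 2 °C for 4 days, then growth-inhibition diameters were measured.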

[26] = test system: Proteus mirabilis; assay: Antimicrobial activity against Proteus mirabilis clinical isolate at 50 ug/disk incubated for 20 +/- 4 hrs by agar disk diffusion method; format: functional; settings: read-out: DIZ; outline: as §1
[27] = test system: Escherichia coli; assay: Antimicrobial activity against Escherichia coli ATCC 25922 at 50 ug/disk incubated for 20 +/- 4 hrs by agar disk diffusion method; format: functional; settings: read-out: DIZ; outline: as §1
[28] = test system: Pseudomonas aeruginosa; assay: Antimicrobial activity against Pseudomonas aeruginosa clinical isolate at 50 ug/disk incubated for 20 +/- 4 hrs by agar disk diffusion method; format: functional; settings: read-out: DIZ; outline: as §1
[29] = test system: Enterococcus faecalis; assay: Synergistic antimicrobial activity against Enterococcus faecalis ATCC 29212 assessed as DIZ at 50 ug/disk incubated for 20 +/- 4 hrs in presence of rifampicin by agar disk diffusion method (reference value: 20 millimeter); format: functional; settings: read-out: DIZ
[30] = test system: Listeria monocytogenes; assay: Antimicrobial activity against Listeria monocytogenes clinical isolate by broth microdilution method; format: functional; outline: as §3
[31] = test system: Caco-2; assay: Cytotoxicity against human Caco2 cells assessed as decrease in cell viability in MTT assay; format: cell-based; outline: as §2

Structure (SMILES) | zone of inhibition at 50 µg/disc [2] | zone of inhibition at 50 µg/disc [3] | zone of inhibition at 50 µg/disc [4] | IC50 [5] | IC50 [6] | zone of inhibition at 50 µg/disc [9] | IC50 [11] | diameter of the inhibition zone (DIZ) [12] | diameter of the inhibition zone (DIZ) [13] | MIC [14] | MIC [15] | zone of inhibition at 50 µg/disc [16] | IC50 [19] | zone of inhibition at 50 µg/disc [20] | zone of inhibition at 50 µg/disc [21] | zone of inhibition at 50 µg/disc [22] | MIC [23] | MIC [24] | zone of inhibition at 50 µg/disc [25] | zone of inhibition at 50 µg/disc [26] | further results
O=C(Nc1ncc(-c2ccc(F)cc2)o1)c1ccc(Cl)cc1 | 6 mm | 17 mm | 6 mm | 3 µM | 5 µM | 11 mm | 2 µM | 13 mm | 11.33 mm | 1 to 4 µg/mL (≈ 3.16 to 12.6 µM) | inactive | 16 mm | 2 µM | 13 mm | 6 mm | 10 mm | inactive | 32 to 64 µg/mL (≈ 101 to 202 µM) | 7 mm | 6 mm | zone of inhibition at 50 µg/disc [1]: 12 mm; zone of inhibition at 50 µg/disc [7]: 16 mm; zone of inhibition at 50 µg/disc [8]: 18 mm; zone of inhibition at 50 µg/disc [10]: 15 mm; zone of inhibition at 50 µg/disc [17]: 13 mm; zone of inhibition at 50 µg/disc [18]: 15 mm; zone of inhibition at 50 µg/disc [27]: 8 mm; zone of inhibition at 50 µg/disc [28]: 6 mm; zone of inhibition at 50 µg/disc [29]: 20 mm; MIC [30]: 32 to 64 µg/mL (≈ 101 to 202 µM); IC50 [31]: 3 µM
O=C(Nc1nnc(-c2ccc(C(F)(F)F)cc2)o1)c1cccc(Cl)c1 | 11 mm | 28 mm | 6 mm | 20 µM | 23 µM | 20 mm | 10 µM | 22.3 mm | 21.3 mm | 0.0625 to 0.25 µg/mL (≈ 0.17 to 0.68 µM) | 1 to 2 µg/mL (≈ 2.72 to 5.44 µM) | 24 mm | 17 µM | 23 mm | 9 mm | 6 mm | 2 to 4 µg/mL (≈ 5.44 to 10.9 µM) | 16 to 32 µg/mL (≈ 43.5 to 87 µM) | 9 mm | 6 mm | zone of inhibition at 50 µg/disc [1]: 22 mm; zone of inhibition at 50 µg/disc [7]: 23 mm; zone of inhibition at 50 µg/disc [8]: 25 mm; zone of inhibition at 50 µg/disc [10]: 30 mm; zone of inhibition at 50 µg/disc [17]: 24 mm; zone of inhibition at 50 µg/disc [18]: 29 mm; zone of inhibition at 50 µg/disc [27]: 6 mm; zone of inhibition at 50 µg/disc [28]: 6 mm; zone of inhibition at 50 µg/disc [29]: 23 mm; MIC [30]: 8 µg/mL (≈ 21.8 µM); IC50 [31]: 11 µM
O=C(Nc1nnc(-c2ccc(C(F)(F)F)cc2)o1)c1ccc(Cl)nc1 | 13 mm | 31 mm | 6 mm | > 25 µM | > 25 µM | 23 mm | > 25 µM | 27 mm | 23.6 mm | 2 µg/mL (≈ 5.42 µM) | 2 µg/mL (≈ 5.42 µM) | 22 mm | > 25 µM | 24 mm | 10 mm | 8 mm | 4 µg/mL (≈ 10.8 µM) | 8 µg/mL (≈ 21.7 µM) | 14 mm | 6 mm | zone of inhibition at 50 µg/disc [1]: 22 mm; zone of inhibition at 50 µg/disc [7]: 23 mm; zone of inhibition at 50 µg/disc [8]: 25 mm; zone of inhibition at 50 µg/disc [10]: 29 mm; zone of inhibition at 50 µg/disc [17]: 24 mm; zone of inhibition at 50 µg/disc [18]: 30 mm; zone of inhibition at 50 µg/disc [27]: 6 mm; zone of inhibition at 50 µg/disc [28]: 6 mm; zone of inhibition at 50 µg/disc [29]: 23 mm; MIC [30]: 8 µg/mL (≈ 21.7 µM); IC50 [31]: > 25 µM
O=C(Nc1nnc(-c2ccc(F)cc2)o1)c1ccc(Cl)cc1 | 6 mm | 13 mm | 6 mm | 20 µM | 25 µM | 6 mm | 17 µM | 13 mm | 13 mm | 16 µg/mL (≈ 50.4 µM) | 2 to 4 µg/mL (≈ 6.3 to 12.6 µM) | 12 mm | 21 µM | 8 mm | 6 mm | 6 mm | 4 µg/mL (≈ 12.6 µM) | 32 µg/mL (≈ 101 µM) | 6 mm | 6 mm | zone of inhibition at 50 µg/disc [27]: 6 mm; zone of inhibition at 50 µg/disc [28]: 6 mm; MIC [30]: 4 µg/mL (≈ 12.6 µM); IC50 [31]: 14 µM
